Test results: the M2OR odorant receptor database
Changes are numbered by the printed parent chain.

Assays:
Details in all cases: stereoisomer not certain
O5AP2 A105T = test system: T1, O5AP2 A105T
T1 sequence (whole entry): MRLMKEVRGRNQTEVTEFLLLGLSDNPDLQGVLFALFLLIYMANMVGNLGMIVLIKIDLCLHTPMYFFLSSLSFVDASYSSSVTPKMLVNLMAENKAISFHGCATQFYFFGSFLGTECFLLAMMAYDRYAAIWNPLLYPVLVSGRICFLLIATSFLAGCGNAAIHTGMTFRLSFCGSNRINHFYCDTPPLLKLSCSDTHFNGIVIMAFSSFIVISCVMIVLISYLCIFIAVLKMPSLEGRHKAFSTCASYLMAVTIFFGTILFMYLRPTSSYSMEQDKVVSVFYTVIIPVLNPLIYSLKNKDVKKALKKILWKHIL
Procedure, shortened: (§1)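 Values were gathered from published papers (main text and supplementary material), with extra details requested from the original authors when needed, and checked for typos and inconsistencies. Each receptor–molecule pair is called responsive (active) if the original authors judged the measured signal statistically different from baseline, and non-responsive (inactive) otherwise. Assay methods varied by source, often transient mammalian cell-line luciferase assays. Recorded details include cell line, G-protein, co-transfected protein and tags.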

O5AU1 = test system: T2, O5AU1
T2 sequence (whole entry): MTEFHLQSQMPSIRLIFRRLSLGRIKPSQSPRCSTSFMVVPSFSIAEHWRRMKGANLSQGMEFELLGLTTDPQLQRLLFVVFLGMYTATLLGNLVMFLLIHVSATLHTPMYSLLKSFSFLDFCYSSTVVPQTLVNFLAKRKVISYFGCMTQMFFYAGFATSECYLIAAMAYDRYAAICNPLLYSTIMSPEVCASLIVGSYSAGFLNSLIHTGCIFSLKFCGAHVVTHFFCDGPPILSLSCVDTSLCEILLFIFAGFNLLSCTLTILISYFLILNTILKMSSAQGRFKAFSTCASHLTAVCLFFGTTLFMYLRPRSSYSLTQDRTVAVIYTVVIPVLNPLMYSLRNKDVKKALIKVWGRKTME
Procedure, shortened: as §1

O5H14 = test system: T3, O5H14
T3 sequence (whole entry): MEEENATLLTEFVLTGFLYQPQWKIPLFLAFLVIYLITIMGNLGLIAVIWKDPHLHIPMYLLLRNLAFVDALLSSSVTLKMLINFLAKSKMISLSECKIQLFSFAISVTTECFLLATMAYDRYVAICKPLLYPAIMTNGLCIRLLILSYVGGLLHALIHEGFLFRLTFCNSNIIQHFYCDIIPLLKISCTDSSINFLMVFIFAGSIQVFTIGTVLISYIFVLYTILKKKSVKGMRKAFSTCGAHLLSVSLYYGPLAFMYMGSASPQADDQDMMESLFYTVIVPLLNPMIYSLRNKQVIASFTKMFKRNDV
Procedure, shortened: as §1

O5H15 V108I S148T T167S = test system: T4, O5H15 V108I S148T T167S
T4 sequence (whole entry): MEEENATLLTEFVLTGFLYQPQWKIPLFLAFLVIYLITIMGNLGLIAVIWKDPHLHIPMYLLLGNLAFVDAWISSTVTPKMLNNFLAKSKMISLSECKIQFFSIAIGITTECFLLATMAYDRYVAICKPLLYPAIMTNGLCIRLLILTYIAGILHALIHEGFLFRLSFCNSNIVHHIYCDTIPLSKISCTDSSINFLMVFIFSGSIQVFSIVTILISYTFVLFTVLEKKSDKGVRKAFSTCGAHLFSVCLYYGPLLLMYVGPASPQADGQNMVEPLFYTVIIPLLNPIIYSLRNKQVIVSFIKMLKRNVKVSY
Procedure, shortened: as §1

O6C65 T222A = test system: T5, O6C65 T222A
T5 sequence (whole entry): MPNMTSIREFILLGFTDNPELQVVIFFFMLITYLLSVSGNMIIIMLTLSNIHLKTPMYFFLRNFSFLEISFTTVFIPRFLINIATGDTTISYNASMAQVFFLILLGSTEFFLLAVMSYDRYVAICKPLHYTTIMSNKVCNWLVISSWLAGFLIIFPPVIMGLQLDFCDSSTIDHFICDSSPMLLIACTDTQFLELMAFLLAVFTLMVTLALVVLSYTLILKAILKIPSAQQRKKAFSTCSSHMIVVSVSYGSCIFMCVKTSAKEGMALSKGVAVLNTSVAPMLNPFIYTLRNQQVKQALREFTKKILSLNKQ
Procedure, shortened: as §1

O6C70 L181P = test system: T6, O6C70 L181P
T6 sequence (whole entry): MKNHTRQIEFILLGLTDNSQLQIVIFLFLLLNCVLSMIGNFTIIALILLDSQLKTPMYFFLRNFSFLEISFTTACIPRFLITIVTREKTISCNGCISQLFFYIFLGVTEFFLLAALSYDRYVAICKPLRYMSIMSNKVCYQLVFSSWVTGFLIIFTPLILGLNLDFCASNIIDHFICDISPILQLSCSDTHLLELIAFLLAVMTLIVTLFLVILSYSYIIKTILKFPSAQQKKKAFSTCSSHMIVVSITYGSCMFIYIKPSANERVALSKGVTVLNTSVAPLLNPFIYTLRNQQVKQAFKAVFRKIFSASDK
Procedure, shortened: as §1

O7E24 S193F P242S = test system: T7, O7E24 S193F P242S
T7 sequence (whole entry): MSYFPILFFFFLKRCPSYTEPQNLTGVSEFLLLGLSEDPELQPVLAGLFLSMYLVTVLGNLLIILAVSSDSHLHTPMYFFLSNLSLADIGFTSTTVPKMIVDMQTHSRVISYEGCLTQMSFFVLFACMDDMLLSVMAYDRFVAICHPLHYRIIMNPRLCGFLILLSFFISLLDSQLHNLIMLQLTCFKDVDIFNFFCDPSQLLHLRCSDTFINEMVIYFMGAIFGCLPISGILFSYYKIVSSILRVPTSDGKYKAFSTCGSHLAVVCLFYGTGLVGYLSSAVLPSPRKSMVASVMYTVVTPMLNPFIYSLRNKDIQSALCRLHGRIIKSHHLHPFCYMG
Procedure, shortened: as §1

O7E24 = test system: T8, O7E24
T8 sequence (whole entry): T7 sequence (whole entry) with F193S
Procedure, shortened: as §1

OR10A2 (Homo sapiens) = biological target: T9, OR10A2 (Homo sapiens) (UniProt Q9H208)
T9 sequence (whole entry): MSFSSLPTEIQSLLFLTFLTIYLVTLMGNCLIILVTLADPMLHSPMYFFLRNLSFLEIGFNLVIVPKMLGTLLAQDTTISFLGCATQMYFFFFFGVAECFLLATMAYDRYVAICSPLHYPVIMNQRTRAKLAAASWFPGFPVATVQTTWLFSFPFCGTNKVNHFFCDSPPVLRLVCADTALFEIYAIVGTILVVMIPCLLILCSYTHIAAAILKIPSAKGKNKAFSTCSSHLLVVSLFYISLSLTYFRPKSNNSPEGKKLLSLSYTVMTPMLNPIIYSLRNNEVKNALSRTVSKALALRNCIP
Procedure, shortened: as §1

OR10A3 (Homo sapiens) = biological target: T10, OR10A3 (Homo sapiens) (UniProt P58181)
T10 sequence (whole entry): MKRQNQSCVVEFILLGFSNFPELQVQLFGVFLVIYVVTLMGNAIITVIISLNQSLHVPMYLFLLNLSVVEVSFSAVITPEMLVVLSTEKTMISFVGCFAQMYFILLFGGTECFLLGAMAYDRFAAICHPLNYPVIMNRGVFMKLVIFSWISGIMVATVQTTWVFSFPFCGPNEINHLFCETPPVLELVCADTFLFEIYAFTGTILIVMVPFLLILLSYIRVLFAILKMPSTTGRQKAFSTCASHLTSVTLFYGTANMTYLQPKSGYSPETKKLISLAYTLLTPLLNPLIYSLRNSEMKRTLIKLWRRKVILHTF
Procedure, shortened: as §1

OR10A4 (Homo sapiens) = biological target: T11, OR10A4 (Homo sapiens) (UniProt Q9H209)
T11 sequence (whole entry): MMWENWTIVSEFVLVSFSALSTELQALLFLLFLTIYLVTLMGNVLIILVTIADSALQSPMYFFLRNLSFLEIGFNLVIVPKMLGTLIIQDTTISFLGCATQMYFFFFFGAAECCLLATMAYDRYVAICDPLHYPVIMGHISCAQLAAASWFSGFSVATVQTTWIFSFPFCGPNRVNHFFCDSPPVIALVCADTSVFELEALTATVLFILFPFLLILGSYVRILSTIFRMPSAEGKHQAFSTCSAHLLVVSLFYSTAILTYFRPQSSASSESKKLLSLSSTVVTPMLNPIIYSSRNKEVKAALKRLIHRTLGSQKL
Procedure, shortened: as §1

OR10A5 (Homo sapiens) = biological target: T12, OR10A5 (Homo sapiens) (UniProt Q9H207)
T12 sequence (whole entry): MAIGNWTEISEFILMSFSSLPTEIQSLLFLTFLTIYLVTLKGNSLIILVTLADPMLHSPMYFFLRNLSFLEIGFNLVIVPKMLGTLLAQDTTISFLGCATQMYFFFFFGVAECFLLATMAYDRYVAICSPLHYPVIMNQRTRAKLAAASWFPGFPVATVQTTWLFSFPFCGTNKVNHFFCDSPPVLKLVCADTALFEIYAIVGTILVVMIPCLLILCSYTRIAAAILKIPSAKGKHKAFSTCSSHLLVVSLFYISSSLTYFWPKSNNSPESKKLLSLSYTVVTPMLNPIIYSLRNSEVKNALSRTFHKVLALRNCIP
Procedure, shortened: as §1

OR10A6 (Homo sapiens) = biological target: T13, OR10A6 (Homo sapiens) (UniProt Q8NH74)
T13 sequence (whole entry): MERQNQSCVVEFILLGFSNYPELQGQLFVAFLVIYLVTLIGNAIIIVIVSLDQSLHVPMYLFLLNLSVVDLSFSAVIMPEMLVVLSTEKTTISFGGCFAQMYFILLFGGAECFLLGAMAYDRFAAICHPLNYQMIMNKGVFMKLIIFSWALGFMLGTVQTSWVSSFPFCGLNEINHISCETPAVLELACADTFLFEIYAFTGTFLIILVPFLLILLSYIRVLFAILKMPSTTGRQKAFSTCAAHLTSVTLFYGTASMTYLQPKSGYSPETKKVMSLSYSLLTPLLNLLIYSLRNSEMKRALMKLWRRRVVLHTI
Procedure, shortened: as §1

OR10A7 (Homo sapiens) = biological target: T14, OR10A7 (Homo sapiens) (UniProt Q8NGE5)
T14 sequence (whole entry): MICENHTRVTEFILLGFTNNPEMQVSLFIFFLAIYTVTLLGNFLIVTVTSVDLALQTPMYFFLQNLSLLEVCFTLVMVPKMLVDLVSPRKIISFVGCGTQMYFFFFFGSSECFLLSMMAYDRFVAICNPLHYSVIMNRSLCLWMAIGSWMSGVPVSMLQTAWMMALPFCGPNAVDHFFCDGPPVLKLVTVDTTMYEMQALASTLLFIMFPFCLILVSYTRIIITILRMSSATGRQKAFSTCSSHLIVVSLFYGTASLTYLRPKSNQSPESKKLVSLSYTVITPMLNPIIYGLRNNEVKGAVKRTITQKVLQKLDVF
Procedure, shortened: as §1

OR10AD1 (Homo sapiens) = biological target: T15, OR10AD1 (Homo sapiens) (UniProt Q8NGE0)
T15 sequence (whole entry): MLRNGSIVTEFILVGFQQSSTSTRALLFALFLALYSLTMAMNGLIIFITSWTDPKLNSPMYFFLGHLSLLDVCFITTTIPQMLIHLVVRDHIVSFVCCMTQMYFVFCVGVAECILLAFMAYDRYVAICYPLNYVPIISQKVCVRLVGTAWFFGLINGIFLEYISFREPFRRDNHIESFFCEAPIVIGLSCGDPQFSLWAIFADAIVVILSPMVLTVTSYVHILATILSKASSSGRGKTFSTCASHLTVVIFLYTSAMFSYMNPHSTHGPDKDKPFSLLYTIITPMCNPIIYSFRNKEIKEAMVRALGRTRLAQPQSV
Procedure, shortened: as §1

OR10AG1 (Homo sapiens) = biological target: T16, OR10AG1 (Homo sapiens) (UniProt Q8NH19)
T16 sequence (whole entry): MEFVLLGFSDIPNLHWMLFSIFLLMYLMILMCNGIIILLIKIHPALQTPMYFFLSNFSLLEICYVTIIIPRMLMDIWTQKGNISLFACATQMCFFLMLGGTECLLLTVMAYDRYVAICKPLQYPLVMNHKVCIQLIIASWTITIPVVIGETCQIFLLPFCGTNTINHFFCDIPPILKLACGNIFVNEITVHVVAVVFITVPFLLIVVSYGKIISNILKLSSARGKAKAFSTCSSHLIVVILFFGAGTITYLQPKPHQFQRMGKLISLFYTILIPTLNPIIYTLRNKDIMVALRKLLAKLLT
Procedure, shortened: as §1

OR10C1 (Homo sapiens) = biological target: T17, OR10C1 (Homo sapiens) (UniProt Q96KK4)
T17 sequence (whole entry): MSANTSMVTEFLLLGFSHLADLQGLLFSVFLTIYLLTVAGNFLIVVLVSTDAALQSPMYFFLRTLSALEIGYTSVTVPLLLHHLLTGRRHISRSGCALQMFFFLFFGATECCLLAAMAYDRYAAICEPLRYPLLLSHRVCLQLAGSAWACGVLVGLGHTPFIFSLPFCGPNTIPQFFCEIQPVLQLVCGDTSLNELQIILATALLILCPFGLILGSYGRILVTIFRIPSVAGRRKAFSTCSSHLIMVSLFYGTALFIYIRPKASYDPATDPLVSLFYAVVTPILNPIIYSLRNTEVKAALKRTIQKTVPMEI
Procedure, shortened: as §1

OR10D3 (Homo sapiens) = biological target: T18, OR10D3 (Homo sapiens) (UniProt Q8NH80)
T18 sequence (whole entry): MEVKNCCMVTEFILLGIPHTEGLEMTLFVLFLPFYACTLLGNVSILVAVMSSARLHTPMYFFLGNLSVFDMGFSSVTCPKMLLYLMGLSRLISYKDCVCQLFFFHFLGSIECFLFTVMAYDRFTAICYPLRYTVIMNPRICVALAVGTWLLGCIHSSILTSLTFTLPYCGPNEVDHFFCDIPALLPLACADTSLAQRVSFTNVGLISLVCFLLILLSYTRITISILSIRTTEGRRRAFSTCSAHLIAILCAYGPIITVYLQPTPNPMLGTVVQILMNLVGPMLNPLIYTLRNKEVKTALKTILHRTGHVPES
Procedure, shortened: as §1

Measured: odorant receptor agonist call

CC1=NC(C)C(C)S1 (stereo not drawn)
inactive: all assays above
